Measurements published in ChEMBL document CHEMBL4765243, “Discovery of Novel Bromophenol-Thiosemicarbazone Hybrids as Potent Selective Inhibitors of Poly(ADP-ribose) Polymerase-1 (PARP-1) for Use in Cancer” (J Med Chem, 2019).
Calls of active or inactive are those of the source. The rule behind the calls is not given here.

Legend:
[1] = AUC (0 to infinity) in Sprague-Dawley rat at 10 mg/kg, po by LC/MS/MS analysis; type: ADME, organism-based; design: time infinity, route oral, dose 10 mg/kg; conditions: in vivo
[2] = MRT in Sprague-Dawley rat at 10 mg/kg, po by LC/MS/MS analysis; type: ADME, organism-based; conditions: in vivo
Method in brief: (§1)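 Male Sprague-Dawley rats, 4 per group, dosed once orally at 10 mg/kg or intravenously at 2 mg/kg. Blood taken from the saphenous vein for plasma. Drug levels measured by LC-MS-MS, with parameters derived by noncompartmental analysis.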

[3] = Acute toxicity in SPF Kunming mouse assessed as change in body weight at 100 to 1000 mg/kg, po administered as single dose and measured upto 14 days post drug administration; type: organism-based; conditions: in vivo, 336 h, dose 100-1000 mg/kg, time <=14 day
Method in brief: (§2)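 Single oral dose groups at 0 (physiological saline blank, equal volume), 100, 500 and 1000 mg/kg. Mice housed with free access to water and food in stainless cages, 25 ± 1 °C, 12-h light/dark cycle. Survival, body weight and abnormalities recorded up to 14 days post-treatment.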

[4] = Subacute toxicity in SPF Kunming mouse assessed as change in body weight at 1000 mg/kg, po administered for 14 days and measured on day 14; type: organism-based; conditions: in vivo, 336 h, time 14 day
Method in brief: (§3)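 Twenty SPF Kunming mice (18 - 22 g), half male and half female, randomised into 2 groups of 5 males + 5 females. Treated group dosed orally at 1000 mg/kg once daily for 14 days. Death, clinical signs and body weight monitored. After 14 days: isoflurane anaesthesia, decapitation, tissues collected for H&E histology.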

[5] = Acute toxicity in SPF Kunming mouse assessed as mortality at 100 to 1000 mg/kg, po administered as single dose and measured upto 14 days post drug administration; type: organism-based; conditions: in vivo, 336 h, dose 100-1000 mg/kg, time <=14 day
[6] = Tmax in Sprague-Dawley rat at 2 mg/kg, iv by LC/MS/MS analysis; type: ADME, organism-based; conditions: in vivo; method in brief: as §1
[7] = Toxicity in Balb/c nude mouse xenografted with human SKOV3 cells assessed as histological changes in liver at 25 to 50 mg/kg, po for 21 days by H and E staining based microscopic analysis; type: organism-based; conditions: in vivo, 504 h, dose 25-50 mg/kg, time 21 day
Method in brief: (§4)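 SK-OV-3 xenografts in female BALB/c nude mice were dosed orally at 25 or 50 mg/kg in 0.5% CMC-Na for 21 days. Tumours were then snap-frozen in liquid nitrogen or fixed in 10% neutral-buffered formalin. Analysis used western blotting, H&E and immunohistochemistry on paraffin sections (Ki67, γ-H2AX).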

[8] = test system: SK-OV-3; assay: Antitumor activity against human SKOV3 cells xenografted in Balb/c nude mouse assessed as tumor growth inhibition administered orally for 21 days and measured every third day; type: functional, cell-based; conditions: dose 25-50 mg/kg, time 21.0 day
Method in brief: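 Female BALB/c nu/nu mice, 6-8 weeks old, kept under SPF conditions. Each received 5×10^6 SK-OV-3 cells s.c. At 80–120 mm3 tumour volume, mice were split into four groups (n=6). […] Caliper measurement every three days; volume = X × (Y2/2).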

[9] = Half-life in Sprague-Dawley rat at 2 mg/kg, iv by LC/MS/MS analysis; type: ADME, organism-based; conditions: in vivo; method in brief: as §1
[10] = molecular target: T1, Poly [ADP-ribose] polymerase 1 (Homo sapiens, UniProt P09874); assay: Inhibition of PARP-1 in human SKOV3 cells assessed as increase in gammaH2AX expression level by immunofluorescence analysis; type: cell-based; conditions: SK-OV-3
[11] = test system: L02; assay: Cytotoxicity against human HL7702 cells assessed as cell growth inhibition incubated for 48 hrs by MTT assay; type: cell-based; conditions: L02, 48 h
Method in brief: (§5)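 Cells seeded in 96-well plates and exposed to compounds for 48 h; viability read by MTT. Each experiment repeated three times. SK-OV-3 grown in McCOY's 5A, Bel-7402 and HL-7702 in RPMI-1640, HepG2 in DMEM, Caco-2 in MEM.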

[12] = molecular target: T1, Poly [ADP-ribose] polymerase 1; assay: Inhibition of PARP-1 in human SKOV3 cells assessed as intracellular poly-ADP ribose level at 2.5 to 10 uM incubated for 48 hrs by Western blot analysis; type: cell-based; conditions: SK-OV-3, dose 2.5-10 µM
Method in brief: (§6)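 SK-OV-3 cells were grown in McCOY's 5A, seeded in 6-well plates and treated for 48 h. Lysate proteins were separated by 8-15 % SDS-PAGE and transferred to PVDF membranes. Membranes were blocked in 5 % nonfat milk, probed with primary antibody overnight at 4 °C and with HRP secondary antibody for 1 h at room temperature, then detected by enhanced chemiluminescence. Images are representative of 3 independent experiments.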

[13] = Acute toxicity in SPF Kunming mouse assessed as abnormality at 100 to 1000 mg/kg, po administered as single dose and measured upto 14 days post drug administration; type: organism-based; conditions: in vivo, 336 h, dose 100-1000 mg/kg, time <=14 day; method in brief: as §2
[14] = test system: SK-OV-3; assay: Induction of cell cycle arrest in human SKOV3 cells assessed as accumulation at G2/M phase incubated for 48 hrs by propidium iodide staining based flow cytometry analysis; type: functional
Method in brief: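 SK-OV-3 cells in 6-well plates incubated 24 h, then treated 48 h. Cells harvested, fixed, stained with propidium iodide and analysed by flow cytometry.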

[15] = test system: SK-OV-3; assay: Induction of apoptosis in human SKOV3 cells assessed as increase in Bax expression at 2.5 to 10 uM incubated for 48 hrs by western blot analysis; type: functional, cell-based; conditions: dose 2.5-10 µM
[16] = Subacute toxicity in SPF Kunming mouse assessed as change in liver at 1000 mg/kg, po administered for 14 days by H and E staining based microscopic analysis; type: organism-based; conditions: in vivo, 336 h, time 14 day; method in brief: as §3
[17] = molecular target: T1, Poly [ADP-ribose] polymerase 1; assay: Inhibition of PARP-1 in human SKOV3 cells assessed as decrease in MCM7 protein expression level at 2.5 to 10 uM incubated for 48 hrs by western blot analysis; type: cell-based; conditions: SK-OV-3, dose 2.5-10 µM; method in brief: as §6
[18] = test system: SK-OV-3; assay: Antiproliferative activity against human SK-OV-3 cells assessed as cell growth inhibition incubated for 48 hrs by MTT assay; type: functional, cell-based; conditions: SK-OV-3, 48 h; method in brief: as §5
[19] = Toxicity in Balb/c nude mouse xenografted with human SKOV3 cells assessed as histological changes in heart at 25 to 50 mg/kg, po for 21 days by H and E staining based microscopic analysis; type: organism-based; conditions: in vivo, 504 h, dose 25-50 mg/kg, time 21 day; method in brief: as §4
[20] = Half-life in Sprague-Dawley rat at 10 mg/kg, po by LC/MS/MS analysis; type: ADME, organism-based; conditions: in vivo; method in brief: as §1
[21] = test system: HepG2; assay: Antiproliferative activity against human HepG2 cells assessed as cell growth inhibition at 20 uM incubated for 48 hrs by MTT assay relative to control; type: functional
[22] = test system: SK-OV-3; assay: Induction of autophagy in human SKOV3 cells transfected with GFP-LC3 assessed as increase in LC3 dot accumulation at 10 uM incubated for 48 hrs by TEM analysis; type: functional, cell-based; conditions: in the assay text read “fluorescence microscopy” for “TEM analysis”
Method in brief: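 SK-OV-3 cells on glass coverslips infected with Ad-mCherry-GFP-LC3B for 24 h. Cells then treated at 10 µM for 48 h, fixed in 4% paraformaldehyde and examined by fluorescence microscopy.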

[23] = Selectivity index, ratio of IC50 for inhibition of human recombinant N-terminal GST-tagged PARP-2 to IC50 for inhibition of human recombinant GST-tagged PARP-1
[24] = molecular target: T1, Poly [ADP-ribose] polymerase 1; assay: Inhibition of PARP-1 in human SKOV3 cells assessed as decrease in MCM4 protein expression level at 2.5 to 10 uM incubated for 48 hrs by western blot analysis; type: cell-based; conditions: SK-OV-3, dose 2.5-10 µM; method in brief: as §6
[25] = Subacute toxicity in SPF Kunming mouse assessed as change in kidney at 1000 mg/kg, po administered for 14 days by H and E staining based microscopic analysis; type: organism-based; conditions: in vivo, 336 h, time 14 day; method in brief: as §3

T1 sequence (P09874 whole entry): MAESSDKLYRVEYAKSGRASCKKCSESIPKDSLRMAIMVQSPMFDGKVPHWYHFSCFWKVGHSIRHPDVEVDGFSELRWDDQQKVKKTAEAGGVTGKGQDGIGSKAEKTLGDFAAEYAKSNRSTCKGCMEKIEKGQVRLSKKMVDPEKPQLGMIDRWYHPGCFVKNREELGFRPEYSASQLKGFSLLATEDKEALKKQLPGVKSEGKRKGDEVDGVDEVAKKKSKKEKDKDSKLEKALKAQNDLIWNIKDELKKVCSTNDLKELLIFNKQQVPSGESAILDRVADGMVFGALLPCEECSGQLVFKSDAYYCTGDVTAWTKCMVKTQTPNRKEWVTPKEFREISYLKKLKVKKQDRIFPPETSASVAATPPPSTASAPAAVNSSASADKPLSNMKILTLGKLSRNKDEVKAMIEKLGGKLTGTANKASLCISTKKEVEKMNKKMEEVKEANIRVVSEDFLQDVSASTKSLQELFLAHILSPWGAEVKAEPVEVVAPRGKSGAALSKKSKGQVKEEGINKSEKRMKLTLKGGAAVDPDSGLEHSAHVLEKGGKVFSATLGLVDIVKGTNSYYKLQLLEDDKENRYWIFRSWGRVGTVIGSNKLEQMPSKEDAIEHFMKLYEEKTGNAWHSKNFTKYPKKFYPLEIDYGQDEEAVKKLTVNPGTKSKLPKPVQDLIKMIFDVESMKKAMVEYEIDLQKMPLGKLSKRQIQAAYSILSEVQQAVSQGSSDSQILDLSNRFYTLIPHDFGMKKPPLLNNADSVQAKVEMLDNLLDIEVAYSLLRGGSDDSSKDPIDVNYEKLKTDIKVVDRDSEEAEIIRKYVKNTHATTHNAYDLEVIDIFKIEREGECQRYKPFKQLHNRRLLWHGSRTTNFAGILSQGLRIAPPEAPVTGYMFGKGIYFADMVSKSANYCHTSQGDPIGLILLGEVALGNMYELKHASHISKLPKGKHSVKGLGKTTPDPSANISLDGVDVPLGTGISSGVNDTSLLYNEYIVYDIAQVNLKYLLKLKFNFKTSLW

Structure (SMILES): COc1cc(/C=N/NC(N)=S)c(Br)c(Br)c1OC
- AUC [1]: 0.0839 µM·h
- MRT [2]: 3.76 h
- Activity [3]: Non-Toxic
- Activity [4]: Non-Toxic
- Activity [5]: Non-Toxic
- Tmax [6]: 4.8 min
- Activity [7]: Non-Toxic
- inhibition [8]: Dose-dependent effect
- half-life [9]: 0.79 h
- inhibition [10]: Active
- IC50 [11]: 13.3 µM
- inhibition [12]: Active
- Activity [13]: Non-Toxic
- Activity [14]: Dose-dependent effect
- Activity [15]: Active
- Activity [16]: Non-Toxic
- inhibition [17]: Active
- IC50 [18]: 2.39 µM
- Activity [19]: Non-Toxic
- half-life [20]: 2.6 h
- inhibition at 20 µM [21]: 71.6%
- Activity [22]: Active
- Ratio IC50 [23]: > 33.9
- inhibition [24]: Active
- Activity [25]: Non-Toxic
